SF-1 act: SF-1 (human) activation. Q13285. CHO-K1 Gal4-SF-1 LBD luciferase reporter; % increase over DMSO SF-1-specific signal. activation, % at 10 µM. 65,000 tested, 1.9% active;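 active means activation above the mean activation of all tested compounds plus 3 SD, cut at about 50% in these data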
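System: CHO-K1 cells with Gal4–hSF-1 LBD chimera plus Gal4-driven luciferase; quantity: 4,000 CHO-K1 cells per well; compound: one dose, 10 µM compound, 1% DMSO; times: 20 h compound treatment, 37 °C; measured by: SteadyLite luciferase luminescence; read-out: percent activation versus DMSO; benchmarks: DMSO and mock-transfected background; replicates: one test per compound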
MT1-MMP txn act: activates MT1-MMP transcription; activation factor at 10 µM; HT1080 MT1-MMP promoter luciferase reporter, luminescence, overnight; active compounds read high; 86,000 tested, 0.16% active; AID 750;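 active means activation factor of at least 2 for MT1-MMP transcription at 10 µM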
TNAP act mid DEA: human TNAP activation, intermediate phosphate acceptor; 64,000 tested, under 10 active; P05186; activation factor at 20 µM; purified TNAP, CDP-star luminescence, 100 mM DEA, 30 min; active compounds read high; scale: 0 levamisole-inhibited, 1 vehicle-only enzyme;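 active means activation factor of at least 2 at 20 µM, relative to controls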
Target sequence (P05186 whole entry, looked up): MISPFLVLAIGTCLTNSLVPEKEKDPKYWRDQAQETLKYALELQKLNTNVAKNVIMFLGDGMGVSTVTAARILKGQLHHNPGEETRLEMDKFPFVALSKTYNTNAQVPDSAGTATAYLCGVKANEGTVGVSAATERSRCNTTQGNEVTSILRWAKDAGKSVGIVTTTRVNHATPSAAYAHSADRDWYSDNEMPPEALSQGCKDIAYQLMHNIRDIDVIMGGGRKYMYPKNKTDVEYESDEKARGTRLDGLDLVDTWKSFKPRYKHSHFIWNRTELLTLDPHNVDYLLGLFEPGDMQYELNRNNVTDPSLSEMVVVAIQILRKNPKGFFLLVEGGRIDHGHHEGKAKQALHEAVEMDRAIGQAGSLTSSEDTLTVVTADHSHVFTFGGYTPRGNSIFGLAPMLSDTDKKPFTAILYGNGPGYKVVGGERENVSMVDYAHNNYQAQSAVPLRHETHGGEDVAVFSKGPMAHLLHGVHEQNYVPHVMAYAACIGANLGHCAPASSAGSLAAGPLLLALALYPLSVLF
RORA act: activators of human nuclear receptor RORA. P35398. CHO-K1 Gal4-RORA LBD luciferase reporter, luminescence; percent increase over mock-subtracted basal signal. activation, % at 10 µM. 65,000 tested, 1.5% active. AID 560;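 active means activation above the mean of all tested compounds plus 3 SD, cut at about 49% in these data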
MMP-13 inhibitor: inhibitors of human MMP13. MMP-13 fTHP FRET cleavage, Mca fluorescence. AID 570. 65,000 tested, 0.07% active. P45452. inhibition, % at 4 µM;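 active means inhibition above the mean of compound-free control plate wells plus 3 SD, cut at about 14% in these data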
Hits are given with their value; 0 = inactive; - = not tested or not shown. Shown are actives, neighbours in structure and some others; about 2.1% of the full set was active somewhere.

SMILES	SF-1 act	MT1-MMP txn act	TNAP act mid DEA	RORA act	MMP-13 inhibitor
CC1CCCN(c2nc3c(c(=O)[nH]c(=O)n3C)n2CCCc2ccccc2)C1 (configuration not stated)	-	0	0	-	-
COc1ccc(CN2CCc3ccccc3C2)c(OC)c1OC	-	0	-	-	-
CCC1CCCCN1C(=O)c1cc(-c2ccc(Cl)c(Cl)c2)on1 (configuration not stated)	0	0	0	54.4	0
CC(=O)C(C)Oc1ccc2c3c(c(=O)oc2c1)CCCC3 (configuration not stated)	0	0	0	0	0
CNc1sc(C(=O)c2ccc(F)cc2)c(N)c1-c1nc2ccccc2s1	-	0	-	-	-
CC(C)CC(c1nnnn1Cc1ccccc1)N1CCC(C(N)=O)CC1 (configuration not stated)	-	0	-	-	-
O=C(Nc1nc2ccccc2s1)c1ccc(Cl)s1	98.4	0	0	0	0
CC(C)Sc1nnc(Nc2ccccc2)s1	105.8	0	0	0	0
COc1ccc(-c2csc(NCc3ccco3)n2)cc1C	80	0	0	49	0
COc1cccc(C2=CC(c3ccccc3)n3nnnc3N2)c1 (configuration not stated)	0	0	0	79	0
Nc1nc(-c2ccccc2)cc(-c2ccccc2O)n1	0	0	0	49.2	0
CC1=C(C(=O)OCc2ccccc2)C(c2ccc(C3CCCCC3)cc2)NC(=O)N1CCCCCC(=O)O (configuration not stated)	-	0	-	-	-
Clc1cc(Cl)c2nc(N3CCOCC3)sc2c1	57.5	0	0	0	0
COc1cccc(-c2csc(N3CCN(C(=O)C4CCCCC4)CC3)n2)c1	0	0	0	0	0
Cc1ccc(CSCC(=O)N2CCOCC2)cc1	-	0	-	-	-
C=COC(=O)CSc1nc(-c2cccs2)ccc1C#N	69.2	0	0	0	0
CCCOC(=O)c1sc2nc3c(cc2c1N)C(=O)CCC3	60.5	0	0	0	0
Cc1ccc(C(=O)Nc2nc(C(C)(C)C)cs2)s1	-	0	-	-	-
Cc1nn(-c2ccc(F)cc2)c(Cl)c1/C=C(\CCC(=O)O)c1nc2ccccc2s1	-	0	-	-	-
CCOC(=O)C(C)Sc1nc(-c2cccs2)ccc1C#N (configuration not stated)	0	0	0	0	0
O=C(O)CCc1nc(-c2ccc(Cl)cc2)no1	0	-	0	0	0
c1ccc(CCc2nc(-c3ccccc3)no2)cc1	-	0	-	-	-
N#Cc1nc(-c2ccco2)oc1NCc1ccco1	0	0	0	0	0
CC(C)(C)c1csc(NC(=O)c2ccc(Cl)s2)n1	52.8	0	-	53.5	0
O=C(NCCn1ccc2ccccc21)c1ccc(S(=O)(=O)N2CCCCC2)cc1	0	0	0	0	0
SMILES	SF-1 act	MT1-MMP txn act	TNAP act mid DEA	RORA act	MMP-13 inhibitor
O=C(Nc1ccc(Cl)cn1)c1cccc(F)c1	95	0	0	105	0
COc1ccc(Cn2c(C3CC3)nc3ccc(NC(=O)c4ccco4)cc3c2=O)cc1	59.2	0	0	0	0
CC1CCCCN1C(=O)c1cc(-c2ccc(Cl)c(Cl)c2)on1 (configuration not stated)	0	0	0	62.5	0
COC(=O)c1c(NC(=O)c2nc3ccccc3s2)sc2c1CCN(C(C)=O)C2	0	0	0	0	0
CCN1CCN(Cc2ccc(OCc3ccccc3)cc2)CC1	56.7	0	0	0	0
Cc1ccc(-n2ncc3c2ncn2c(C)nnc32)cc1C	0	0	0	60	0
C(=C\c1ccccc1)/CSc1nnc(-c2cccnc2)o1	0	0	0	0	0
Cc1ccc(OCc2nc(C#N)c(NCc3ccco3)o2)cc1	0	0	0	0	0
CCN(CC)CCCN1C(=O)C(O)=C(C(C)=O)C1c1ccc(OC)cc1OC (configuration not stated)	0	0	0	0	0
Nn1c(Nc2ccccc2)nc2ccccc21	0	0	0	50	0
COc1ccccc1-c1noc(-c2ccccc2)n1	65	0	0	0	0
COC(=O)[C@@H]1C[C@H]1[C@@H](NC(C)=O)c1ccccc1	-	0	-	-	-
Cc1ccc2c(CC(=O)N3CCc4ccccc43)coc2c1	86.6	0	0	0	0
Cc1cc(=O)n2nc(N3CCC(C(=O)NCCC4=CCCCC4)CC3)sc2n1	0	0	0	0	0
Cc1nn(-c2nc3ccccc3s2)c(N)c1Sc1ccc(F)cc1	63.0	0	0	0	0
COc1ccc(-c2nc(-c3cccc(C)c3)no2)cc1OC	59	0	0	61	0
c1ccc2c(c1)NC1(CCCC1)n1c-2nc2ccccc21	59	0	0	0	0
CC(C)(C)[Si](C)(C)c1c2c(nc3ccc(OCc4ccccc4)cc13)-c1cccc(=O)n1C2	-	0	-	-	-
CC(C)=CC1C=C(C)C(C)C2C(=O)NNC(=O)C12 (configuration not stated)	-	0	-	-	-
N#Cc1ccc(C(=O)Nc2ccc(N3CCN(C(=O)c4ccco4)CC3)cc2)c(F)c1	-	0	-	-	-
CNc1sc(C(=O)c2cccs2)c(N)c1-c1nc2ccccc2s1	79	0	0	0	0
Nn1c(Nc2ccccc2)nc2ccccc2c1=O	0	0	0	0	0
CC(C)(C)c1csc(NC(=O)c2ccc3nccnc3c2)n1	-	2	-	-	-
CCOC(=O)c1sc(Nc2cccc(C)c2C)nc1C	-	0	-	-	-
O=C(NCCC1=CCCCC1)c1cnc2n(c1=O)CCS2	51	0	-	0	0
SMILES	SF-1 act	MT1-MMP txn act	TNAP act mid DEA	RORA act	MMP-13 inhibitor
CCC(=O)Nc1ccc2nc(C3CC3)n(Cc3ccccc3)c(=O)c2c1	62.7	0	0	0	0
COc1cccc(C2/C(=C(/O)c3ccncc3)C(=O)C(=O)N2CCCN2CCOCC2)c1OC (configuration not stated)	0	0	0	0	0
O=C(COc1ccc(Br)cc1)N1CCC(c2ccccc2)C1 (configuration not stated)	-	0	-	-	-
O=C(c1cc(-c2cccs2)on1)N1CCOCC1	0	0	0	51	0
O=C(Nc1ccc(Nc2ccccc2)cc1)c1ccc(Br)o1	0	0	0	49.4	0
O=c1c(-c2ccccc2)n[nH]c2ccccc12	75.3	0	0	0	0
CC(Cc1ccccc1)C(=O)NCCc1c[nH]c2ccccc12 (configuration not stated)	-	0	-	-	-

Bioassay records (PubChem)
